{"data": "Results gathered from unrelated publications", "CDK16": "Cyclin-dependent kinase 16 (CDK16, Homo sapiens, UniProt Q00536)", "CDK16 with cyclin Y": "Cyclin-dependent kinase 16, with cyclin Y (CDK16, Homo sapiens, UniProt Q00536)"}
{"Compound": "CN([C@@H]1CCc2c(CC(=O)O)c3cc(S(C)(=O)=O)ccc3n2C1)S(=O)(=O)c1ccc(F)cc1", "target": "CDK16", "assay": "cell-free assay, competition with immobilised ligand", "conditions": "1 µM", "quantity": "remaining binding", "value": "84%"}
{"Compound": "Cn1c2c(c3ccc(Cl)c(Cl)c31)C(C#N)C1(CCN(C(=O)OC(C)(C)C)CC1)NC2=O (racemic)", "target": "CDK16", "assay": "thermal stability, DSF", "conditions": "10 µM", "quantity": "ΔTm", "value": "0 °C"}
{"Compound": "CNC(=O)Nc1ccc2c(c1)CC[C@@]21OC(=O)N(CC(=O)N(Cc2ccc(F)cc2)[C@@H](C)C(F)(F)F)C1=O", "target": "CDK16", "assay": "cell-free assay, competition with immobilised ligand", "conditions": "1 µM", "quantity": "remaining binding", "value": "75%"}
{"Compound": "Cn1c2c(Cl)c(Cl)ccc2c2cn[nH]c(=O)c21", "target": "CDK16", "assay": "thermal stability, DSF", "conditions": "10 µM", "quantity": "ΔTm", "value": "0.8 °C"}
{"Compound": "CC(C)(C)c1nc(-c2cccc(NS(=O)(=O)c3c(F)cccc3F)c2F)c(-c2ccnc(N)n2)s1", "target": "CDK16 with cyclin Y", "assay": "enzyme activity, inhibitor, radiometric", "conditions": "1 µM", "quantity": "remaining activity", "value": "53%"}
{"Compound": "COc1cccc2c(NCc3ccccc3)nc(-n3c(N)nc4ccccc43)nc12", "target": "CDK16", "assay": "target engagement in cells, inhibitor, chemoproteomics", "conditions": "20 mM", "quantity": "inhibition", "value": "-2.7%"}
{"Compound": "Cc1ccc(C(=O)Nc2ccc(CN3CCN(C)CC3)c(C(F)(F)F)c2)cc1C#Cc1cnc2cccnn12", "target": "CDK16", "assay": "enzyme activity, inhibitor", "conditions": "23.5 nM", "quantity": "remaining activity", "value": "77%"}
{"Compound": "CO[C@@H](C)c1c(Nc2ccc([C@@H](N(C)C(=O)C3CCS(=O)(=O)CC3)C(F)(F)F)cc2)cnc2cc(Cl)nn12", "target": "CDK16", "assay": "cell-free assay, competition with immobilised ligand", "conditions": "1 µM", "quantity": "remaining binding", "value": "72%"}
{"Compound": "c1ccc(CNc2nc(N3CCOc4ccccc43)nc3c2CCCC3)cc1", "target": "CDK16", "assay": "target engagement in cells, inhibitor, chemoproteomics", "conditions": "20 mM", "quantity": "inhibition", "value": "2.9%"}
{"Compound": "Cn1c2c(c3ccc(Cl)c(Cl)c31)C(C#N)C1(CCCCC1)NC2=O (racemic)", "target": "CDK16", "assay": "thermal stability, DSF", "conditions": "10 µM", "quantity": "ΔTm", "value": "0.6 °C"}
{"Compound": "O=C(O)c1cc(-c2ccc(C3CCNCC3)cc2)c2ccc(-c3ccc(C(F)(F)F)cc3)cc2c1", "target": "CDK16", "assay": "cell-free assay, competition with immobilised ligand", "conditions": "1 µM", "quantity": "remaining binding", "value": "100%"}
{"Compound": "CS(=O)(=O)Nc1cccc(-c2csc(NC(=O)CSc3nc4nccnc4c(=O)n3CCc3ccccc3)n2)c1", "target": "CDK16 with cyclin Y", "assay": "enzyme activity, inhibitor", "conditions": "10 µM", "quantity": "inhibition", "value": "-1%"}
